Laboratory results: ChEMBL document CHEMBL1144846, “Herkinorin analogues with differential beta-arrestin-2 interactions” (J Med Chem, 2008)
pEC50, pKi: −log10 of the molar value.

Biological target: T1, Mu-type opioid receptor (Homo sapiens, UniProt P35372)
Experiment: Agonist activity at human recombinant mu opioid receptor expressed in CHO cells by [35S]GTP-gamma-S binding assay relative to DAMGO
Assay type: functional, cell-based

T1 sequence (P35372 whole entry): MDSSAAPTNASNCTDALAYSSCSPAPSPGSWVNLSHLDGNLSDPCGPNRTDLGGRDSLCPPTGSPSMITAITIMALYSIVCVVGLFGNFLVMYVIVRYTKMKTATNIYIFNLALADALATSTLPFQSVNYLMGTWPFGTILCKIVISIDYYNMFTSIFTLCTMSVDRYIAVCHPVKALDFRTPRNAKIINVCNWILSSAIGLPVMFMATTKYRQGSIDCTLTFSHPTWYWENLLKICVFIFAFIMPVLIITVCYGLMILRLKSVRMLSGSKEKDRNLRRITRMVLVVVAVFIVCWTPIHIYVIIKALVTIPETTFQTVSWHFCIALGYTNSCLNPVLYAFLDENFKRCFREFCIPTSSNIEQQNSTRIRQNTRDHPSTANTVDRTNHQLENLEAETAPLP

Structure (SMILES) | Emax [%]
COC(=O)[C@@H]1C[C@H](OC(=O)c2ccsc2)C(=O)[C@H]2[C@@]1(C)CC[C@H]1C(=O)O[C@H](c3ccoc3)C[C@]21C | 108
COC(=O)[C@@H]1C[C@H](OC(=O)c2ccc(OC)cc2)C(=O)[C@H]2[C@@]1(C)CC[C@H]1C(=O)O[C@H](c3ccoc3)C[C@]21C | 94
COC(=O)[C@@H]1C[C@H](OC(=O)c2ccc(Br)cc2)C(=O)[C@H]2[C@@]1(C)CC[C@H]1C(=O)O[C@H](c3ccoc3)C[C@]21C | 108
COC(=O)[C@@H]1C[C@H](OC(=O)c2ccc([N+](=O)[O-])cc2)C(=O)[C@H]2[C@@]1(C)CC[C@H]1C(=O)O[C@H](c3ccoc3)C[C@]21C | 46
COC(=O)[C@@H]1C[C@H](OC(=O)c2cccc(OC)c2)C(=O)[C@H]2[C@@]1(C)CC[C@H]1C(=O)O[C@H](c3ccoc3)C[C@]21C | 72

Biological target: T2, Kappa-type opioid receptor (Homo sapiens, UniProt P41145)
Experiment: Displacement of [125I]IOXY from human recombinant kappa opioid receptor expressed in CHO cells
Assay type: cell-based

T2 sequence (P41145 whole entry): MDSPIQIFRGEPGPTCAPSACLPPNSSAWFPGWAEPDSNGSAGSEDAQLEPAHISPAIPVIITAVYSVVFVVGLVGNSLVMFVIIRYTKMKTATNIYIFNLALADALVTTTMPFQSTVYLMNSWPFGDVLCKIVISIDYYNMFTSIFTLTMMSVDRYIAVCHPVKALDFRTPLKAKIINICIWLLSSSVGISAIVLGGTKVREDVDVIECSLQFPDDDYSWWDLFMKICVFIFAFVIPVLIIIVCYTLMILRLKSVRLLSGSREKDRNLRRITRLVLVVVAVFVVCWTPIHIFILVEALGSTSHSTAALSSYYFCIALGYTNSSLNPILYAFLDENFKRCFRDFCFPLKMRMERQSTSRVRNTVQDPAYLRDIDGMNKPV

Structure (SMILES) | pKi
COC(=O)[C@@H]1C[C@H](OC(=O)c2ccsc2)C(=O)[C@H]2[C@@]1(C)CC[C@H]1C(=O)O[C@H](c3ccoc3)C[C@]21C | 7.10
COC(=O)[C@@H]1C[C@H](OC(=O)c2ccc(OC)cc2)C(=O)[C@H]2[C@@]1(C)CC[C@H]1C(=O)O[C@H](c3ccoc3)C[C@]21C | 6.27
COC(=O)[C@@H]1C[C@H](OC(=O)c2ccc([N+](=O)[O-])cc2)C(=O)[C@H]2[C@@]1(C)CC[C@H]1C(=O)O[C@H](c3ccoc3)C[C@]21C | 6.24
COC(=O)[C@@H]1C[C@H](OC(=O)c2cccc(OC)c2)C(=O)[C@H]2[C@@]1(C)CC[C@H]1C(=O)O[C@H](c3ccoc3)C[C@]21C | 6.26

Organism: Homo sapiens
Experiment: Selectivity for human recombinant kappa opioid receptor over human recombinant delta opioid receptor

Structure (SMILES) | Ratio Ki
COC(=O)[C@@H]1C[C@H](OC(=O)c2ccsc2)C(=O)[C@H]2[C@@]1(C)CC[C@H]1C(=O)O[C@H](c3ccoc3)C[C@]21C | 9
COC(=O)[C@@H]1C[C@H](OC(=O)c2ccc(OC)cc2)C(=O)[C@H]2[C@@]1(C)CC[C@H]1C(=O)O[C@H](c3ccoc3)C[C@]21C | 3
COC(=O)[C@@H]1C[C@H](OC(=O)c2ccc(Br)cc2)C(=O)[C@H]2[C@@]1(C)CC[C@H]1C(=O)O[C@H](c3ccoc3)C[C@]21C | 2
COC(=O)[C@@H]1C[C@H](OC(=O)c2ccc([N+](=O)[O-])cc2)C(=O)[C@H]2[C@@]1(C)CC[C@H]1C(=O)O[C@H](c3ccoc3)C[C@]21C | 0.45
COC(=O)[C@@H]1C[C@H](OC(=O)c2cccc(OC)c2)C(=O)[C@H]2[C@@]1(C)CC[C@H]1C(=O)O[C@H](c3ccoc3)C[C@]21C | 2

Biological target: T2, Kappa-type opioid receptor
Experiment: Agonist activity at human recombinant kappa opioid receptor expressed in CHO cells by [35S]GTP-gamma-S binding assay
Assay type: functional, cell-based

Structure (SMILES) | pEC50
COC(=O)[C@@H]1C[C@H](OC(=O)c2ccsc2)C(=O)[C@H]2[C@@]1(C)CC[C@H]1C(=O)O[C@H](c3ccoc3)C[C@]21C | 6.08
COC(=O)[C@@H]1C[C@H](OC(=O)c2ccc(OC)cc2)C(=O)[C@H]2[C@@]1(C)CC[C@H]1C(=O)O[C@H](c3ccoc3)C[C@]21C | 5.58
COC(=O)[C@@H]1C[C@H](OC(=O)c2cccc(OC)c2)C(=O)[C@H]2[C@@]1(C)CC[C@H]1C(=O)O[C@H](c3ccoc3)C[C@]21C | 5.44

Biological target: T1, Mu-type opioid receptor
Experiment: Agonist activity at human recombinant mu opioid receptor expressed in CHO cells by [35S]GTP-gamma-S binding assay
Assay type: functional, cell-based

Structure (SMILES) | pEC50
COC(=O)[C@@H]1C[C@H](OC(=O)c2ccsc2)C(=O)[C@H]2[C@@]1(C)CC[C@H]1C(=O)O[C@H](c3ccoc3)C[C@]21C | 6.16
COC(=O)[C@@H]1C[C@H](OC(=O)c2ccc(OC)cc2)C(=O)[C@H]2[C@@]1(C)CC[C@H]1C(=O)O[C@H](c3ccoc3)C[C@]21C | 6.08
COC(=O)[C@@H]1C[C@H](OC(=O)c2ccc(Br)cc2)C(=O)[C@H]2[C@@]1(C)CC[C@H]1C(=O)O[C@H](c3ccoc3)C[C@]21C | 5.31
COC(=O)[C@@H]1C[C@H](OC(=O)c2ccc([N+](=O)[O-])cc2)C(=O)[C@H]2[C@@]1(C)CC[C@H]1C(=O)O[C@H](c3ccoc3)C[C@]21C | 5.86
COC(=O)[C@@H]1C[C@H](OC(=O)c2cccc(OC)c2)C(=O)[C@H]2[C@@]1(C)CC[C@H]1C(=O)O[C@H](c3ccoc3)C[C@]21C | 5.78

Biological target: T1, Mu-type opioid receptor
Experiment: Agonist activity at human mu opioid receptor expressed in CHO cells assessed as increase in ERK phosphorylation after 10 mins
Assay type: functional, cell-based
In short: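 CHO cells stably expressing human MOR1 (~800 fmol/mg membrane protein), serum-starved 30 min at 37°C, then treated 10 min, with naloxone present where indicated. Lysates were run on SDS-PAGE and immunoblotted for total ERK1/2, then stripped and reprobed for phospho-ERK (Tyr204), with HRP chemiluminescence detection. Densitometry; at least three experiments in triplicate.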

Structure (SMILES) | Activity
COC(=O)[C@@H]1C[C@H](OC(=O)c2ccc(OC)cc2)C(=O)[C@H]2[C@@]1(C)CC[C@H]1C(=O)O[C@H](c3ccoc3)C[C@]21C | Dose-dependent effect
COC(=O)[C@@H]1C[C@H](OC(=O)c2ccc(Br)cc2)C(=O)[C@H]2[C@@]1(C)CC[C@H]1C(=O)O[C@H](c3ccoc3)C[C@]21C | Dose-dependent effect
COC(=O)[C@@H]1C[C@H](OC(=O)c2ccc([N+](=O)[O-])cc2)C(=O)[C@H]2[C@@]1(C)CC[C@H]1C(=O)O[C@H](c3ccoc3)C[C@]21C | Dose-dependent effect

Organism: Homo sapiens
Experiment: Selectivity for human recombinant kappa opioid receptor over human recombinant mu opioid receptor

Structure (SMILES) | Ratio Ki
COC(=O)[C@@H]1C[C@H](OC(=O)c2ccsc2)C(=O)[C@H]2[C@@]1(C)CC[C@H]1C(=O)O[C@H](c3ccoc3)C[C@]21C | 0.16
COC(=O)[C@@H]1C[C@H](OC(=O)c2ccc(OC)cc2)C(=O)[C@H]2[C@@]1(C)CC[C@H]1C(=O)O[C@H](c3ccoc3)C[C@]21C | 0.12
COC(=O)[C@@H]1C[C@H](OC(=O)c2ccc(Br)cc2)C(=O)[C@H]2[C@@]1(C)CC[C@H]1C(=O)O[C@H](c3ccoc3)C[C@]21C | 0.01
COC(=O)[C@@H]1C[C@H](OC(=O)c2ccc([N+](=O)[O-])cc2)C(=O)[C@H]2[C@@]1(C)CC[C@H]1C(=O)O[C@H](c3ccoc3)C[C@]21C | 13
COC(=O)[C@@H]1C[C@H](OC(=O)c2cccc(OC)c2)C(=O)[C@H]2[C@@]1(C)CC[C@H]1C(=O)O[C@H](c3ccoc3)C[C@]21C | 0.05

Biological target: T1, Mu-type opioid receptor
Experiment: Displacement of [125I]IOXY from human recombinant mu opioid receptor expressed in CHO cells
Assay type: cell-based

Structure (SMILES) | pKi
COC(=O)[C@@H]1C[C@H](OC(=O)c2ccsc2)C(=O)[C@H]2[C@@]1(C)CC[C@H]1C(=O)O[C@H](c3ccoc3)C[C@]21C | 8.00
COC(=O)[C@@H]1C[C@H](OC(=O)c2ccc(OC)cc2)C(=O)[C@H]2[C@@]1(C)CC[C@H]1C(=O)O[C@H](c3ccoc3)C[C@]21C | 7.15
COC(=O)[C@@H]1C[C@H](OC(=O)c2ccc([N+](=O)[O-])cc2)C(=O)[C@H]2[C@@]1(C)CC[C@H]1C(=O)O[C@H](c3ccoc3)C[C@]21C | 6.59
COC(=O)[C@@H]1C[C@H](OC(=O)c2cccc(OC)c2)C(=O)[C@H]2[C@@]1(C)CC[C@H]1C(=O)O[C@H](c3ccoc3)C[C@]21C | 7.52

Biological target: T2, Kappa-type opioid receptor
Experiment: Agonist activity at human recombinant kappa opioid receptor expressed in CHO cells by [35S]GTPgammaS binding assay relative to (-)-U50,488
Assay type: functional, cell-based

Structure (SMILES) | Emax [%]
COC(=O)[C@@H]1C[C@H](OC(=O)c2ccsc2)C(=O)[C@H]2[C@@]1(C)CC[C@H]1C(=O)O[C@H](c3ccoc3)C[C@]21C | 95
COC(=O)[C@@H]1C[C@H](OC(=O)c2ccc(OC)cc2)C(=O)[C@H]2[C@@]1(C)CC[C@H]1C(=O)O[C@H](c3ccoc3)C[C@]21C | 106
COC(=O)[C@@H]1C[C@H](OC(=O)c2cccc(OC)c2)C(=O)[C@H]2[C@@]1(C)CC[C@H]1C(=O)O[C@H](c3ccoc3)C[C@]21C | 97

Biological target: Delta-type opioid receptor (Homo sapiens, UniProt P41143)
Experiment: Displacement of [125I]IOXY from human recombinant delta opioid receptor expressed in CHO cells
Assay type: cell-based

Delta-type opioid receptor, sequence (P41143 whole entry): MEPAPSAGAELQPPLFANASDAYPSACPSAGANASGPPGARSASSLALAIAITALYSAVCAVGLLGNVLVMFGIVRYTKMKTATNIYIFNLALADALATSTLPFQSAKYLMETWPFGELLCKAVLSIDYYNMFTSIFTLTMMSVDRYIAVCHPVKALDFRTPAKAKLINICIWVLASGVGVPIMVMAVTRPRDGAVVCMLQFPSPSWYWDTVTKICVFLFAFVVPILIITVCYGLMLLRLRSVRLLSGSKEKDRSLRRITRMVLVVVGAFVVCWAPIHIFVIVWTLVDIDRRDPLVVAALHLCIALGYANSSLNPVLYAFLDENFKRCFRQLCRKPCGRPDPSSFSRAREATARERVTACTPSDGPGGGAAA

Structure (SMILES) | pKi
COC(=O)[C@@H]1C[C@H](OC(=O)c2ccsc2)C(=O)[C@H]2[C@@]1(C)CC[C@H]1C(=O)O[C@H](c3ccoc3)C[C@]21C | 6.16
COC(=O)[C@@H]1C[C@H](OC(=O)c2ccc(OC)cc2)C(=O)[C@H]2[C@@]1(C)CC[C@H]1C(=O)O[C@H](c3ccoc3)C[C@]21C | 5.73
COC(=O)[C@@H]1C[C@H](OC(=O)c2ccc([N+](=O)[O-])cc2)C(=O)[C@H]2[C@@]1(C)CC[C@H]1C(=O)O[C@H](c3ccoc3)C[C@]21C | < 5.00
COC(=O)[C@@H]1C[C@H](OC(=O)c2cccc(OC)c2)C(=O)[C@H]2[C@@]1(C)CC[C@H]1C(=O)O[C@H](c3ccoc3)C[C@]21C | 5.94
